Data as given in ChEMBL document CHEMBL1142088, “Cumulative effects of several nonenzymatic mechanisms on the resistance of Pseudomonas aeruginosa to aminoglycosides” (2007).
≈ marks a conversion by molar mass, not a printed value.

Legend:
Assay type in all cases: functional
Pseudomonas aeruginosa [1] = assay: Antibacterial activity against Pseudomonas aeruginosa PAO1 by microdilution method
Pseudomonas aeruginosa [2] = assay: Antibacterial activity against Pseudomonas aeruginosa FE53GU with inactivated mexZ, nuoG and galU genes by […]
Pseudomonas aeruginosa [3] = assay: Antibacterial activity against Pseudomonas aeruginosa FE57GU with inactivated rplY, nuoG and galU genes by […]
Pseudomonas aeruginosa [4] = assay: Antibacterial activity against Pseudomonas aeruginosa FE57UZ with inactivated rplY, galU and mexZ genes […]
Pseudomonas aeruginosa [5] = assay: Antibacterial activity against Pseudomonas aeruginosa FE57GZ with inactivated rplY, nuoG and mexZ genes […]
Pseudomonas aeruginosa [6] = assay: Antibacterial activity against Pseudomonas aeruginosa FE57GUZ with inactivated rplY, nuoG, galU and mexZ genes […]
Pseudomonas aeruginosa [7] = assay: Antibacterial activity against Pseudomonas aeruginosa KJ7106 with inactivated PA5471 gene by microdilution method
Pseudomonas aeruginosa [8] = assay: Antibacterial activity against Pseudomonas aeruginosa FE60 containing inactivated mexXY gene by microdilution method
Pseudomonas aeruginosa [9] = assay: Antibacterial activity against Pseudomonas aeruginosa FE63 containing inactivated rplY and PA5471 genes by microdilution method
Pseudomonas aeruginosa [10] = assay: Antibacterial activity against Pseudomonas aeruginosa FE64 containing inactivated rplY and mexXY genes by microdilution method
Pseudomonas aeruginosa [11] = assay: Antibacterial activity against Pseudomonas aeruginosa FE10 with inactivated nuoG gene by microdilution method
Pseudomonas aeruginosa [12] = assay: Antibacterial activity against Pseudomonas aeruginosa FE49 with inactivated galU gene by microdilution method
Pseudomonas aeruginosa [13] = assay: Antibacterial activity against Pseudomonas aeruginosa FE53 with inactivated mexZ gene by microdilution method
Pseudomonas aeruginosa [14] = assay: Antibacterial activity against Pseudomonas aeruginosa FE57 with inactivated rplY gene by microdilution method
Pseudomonas aeruginosa [15] = assay: Antibacterial activity against Pseudomonas aeruginosa FE57 containing inactivated rplY gene with pARAL25 by microdilution method
How it was run: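 MIC for the rplY mutant carrying plasmid-borne rplY under the arabinose-inducible pBAD promoter. Cells grown with 150 μg/ml ticarcillin to keep the plasmid and 0.2% arabinose. Serial twofold dilution with about 10^4 bacteria per spot at 37°C.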

Pseudomonas aeruginosa [16] = assay: Antibacterial activity against Pseudomonas aeruginosa FE10U with inactivated nuoG and galU genes by microdilution method
Pseudomonas aeruginosa [17] = assay: Antibacterial activity against Pseudomonas aeruginosa FE53U with inactivated mexZ and galU genes by microdilution method
Pseudomonas aeruginosa [18] = assay: Antibacterial activity against Pseudomonas aeruginosa FE57U with inactivated rplY and galU genes by microdilution method
Pseudomonas aeruginosa [19] = assay: Antibacterial activity against Pseudomonas aeruginosa FE53G with inactivated mexZ and nuoG genes by microdilution method
Pseudomonas aeruginosa [20] = assay: Antibacterial activity against Pseudomonas aeruginosa FE57G with inactivated rplY and nuoG genes by microdilution method
Pseudomonas aeruginosa [21] = assay: Antibacterial activity against Pseudomonas aeruginosa FE57Z with inactivated rplY and mexZ genes by microdilution method

NCC[C@H](O)C(=O)N[C@@H]1C[C@H](N)[C@@H](O[C@H]2O[C@H](CN)[C@@H](O)[C@H](O)[C@H]2O)[C@H](O)[C@H]1O[C@H]1O[C@H](CO)[C@@H](O)[C@H](N)[C@H]1O [AMIKACIN]
MIC (Pseudomonas aeruginosa [1]): 4 µg/mL (≈ 6.83 µM) | MIC (Pseudomonas aeruginosa [2]): 32 µg/mL (≈ 54.6 µM) | MIC (Pseudomonas aeruginosa [3]): 32 µg/mL (≈ 54.6 µM) | MIC (Pseudomonas aeruginosa [4]): 32 µg/mL (≈ 54.6 µM) | MIC (Pseudomonas aeruginosa [5]): 32 µg/mL (≈ 54.6 µM) | MIC (Pseudomonas aeruginosa [6]): 64 µg/mL (≈ 109 µM) | MIC (Pseudomonas aeruginosa [7]): 1 µg/mL (≈ 1.71 µM) | MIC (Pseudomonas aeruginosa [8]): 1 µg/mL (≈ 1.71 µM) | MIC (Pseudomonas aeruginosa [9]): 2 µg/mL (≈ 3.42 µM) | MIC (Pseudomonas aeruginosa [10]): 2 µg/mL (≈ 3.42 µM) | MIC (Pseudomonas aeruginosa [11]): 8 µg/mL (≈ 13.7 µM) | MIC (Pseudomonas aeruginosa [12]): 8 µg/mL (≈ 13.7 µM) | MIC (Pseudomonas aeruginosa [13]): 8 µg/mL (≈ 13.7 µM) | MIC (Pseudomonas aeruginosa [14]): 8 µg/mL (≈ 13.7 µM) | MIC (Pseudomonas aeruginosa [15]): 4 µg/mL (≈ 6.83 µM) | MIC (Pseudomonas aeruginosa [16]): 8 µg/mL (≈ 13.7 µM) | MIC (Pseudomonas aeruginosa [17]): 16 µg/mL (≈ 27.3 µM) | MIC (Pseudomonas aeruginosa [18]): 16 µg/mL (≈ 27.3 µM) | MIC (Pseudomonas aeruginosa [19]): 16 µg/mL (≈ 27.3 µM) | MIC (Pseudomonas aeruginosa [20]): 32 µg/mL (≈ 54.6 µM) | MIC (Pseudomonas aeruginosa [21]): 16 µg/mL (≈ 27.3 µM)

CO/N=C(\C(=O)N[C@@H]1C(=O)N2C(C(=O)[O-])=C(C[N+]3(C)CCCC3)CS[C@H]12)c1csc(N)n1 [CEFEPIME]
MIC (Pseudomonas aeruginosa [1]): 4 µg/mL (≈ 8.32 µM) | MIC (Pseudomonas aeruginosa [2]): 16 µg/mL (≈ 33.3 µM) | MIC (Pseudomonas aeruginosa [3]): 8 µg/mL (≈ 16.6 µM) | MIC (Pseudomonas aeruginosa [4]): 16 µg/mL (≈ 33.3 µM) | MIC (Pseudomonas aeruginosa [5]): 16 µg/mL (≈ 33.3 µM) | MIC (Pseudomonas aeruginosa [6]): 16 µg/mL (≈ 33.3 µM) | MIC (Pseudomonas aeruginosa [7]): 4 µg/mL (≈ 8.32 µM) | MIC (Pseudomonas aeruginosa [8]): 4 µg/mL (≈ 8.32 µM) | MIC (Pseudomonas aeruginosa [9]): 2 µg/mL (≈ 4.16 µM) | MIC (Pseudomonas aeruginosa [10]): 2 µg/mL (≈ 4.16 µM) | MIC (Pseudomonas aeruginosa [11]): 4 µg/mL (≈ 8.32 µM) | MIC (Pseudomonas aeruginosa [12]): 4 µg/mL (≈ 8.32 µM) | MIC (Pseudomonas aeruginosa [13]): 16 µg/mL (≈ 33.3 µM) | MIC (Pseudomonas aeruginosa [14]): 4 µg/mL (≈ 8.32 µM) | MIC (Pseudomonas aeruginosa [16]): 4 µg/mL (≈ 8.32 µM) | MIC (Pseudomonas aeruginosa [17]): 16 µg/mL (≈ 33.3 µM) | MIC (Pseudomonas aeruginosa [18]): 4 µg/mL (≈ 8.32 µM) | MIC (Pseudomonas aeruginosa [19]): 16 µg/mL (≈ 33.3 µM) | MIC (Pseudomonas aeruginosa [20]): 4 µg/mL (≈ 8.32 µM) | MIC (Pseudomonas aeruginosa [21]): 16 µg/mL (≈ 33.3 µM)

O=C(O)c1cn(C2CC2)c2cc(N3CCNCC3)c(F)cc2c1=O [CIPROFLOXACIN]
MIC (Pseudomonas aeruginosa [2]): 1 µg/mL (≈ 3.02 µM) | MIC (Pseudomonas aeruginosa [4]): 1 µg/mL (≈ 3.02 µM) | MIC (Pseudomonas aeruginosa [5]): 1 µg/mL (≈ 3.02 µM) | MIC (Pseudomonas aeruginosa [6]): 1 µg/mL (≈ 3.02 µM) | MIC (Pseudomonas aeruginosa [13]): 1 µg/mL (≈ 3.02 µM) | MIC (Pseudomonas aeruginosa [19]): 1 µg/mL (≈ 3.02 µM) | MIC (Pseudomonas aeruginosa [21]): 1 µg/mL (≈ 3.02 µM)

NC[C@H]1O[C@H](O[C@H]2[C@H](O)[C@@H](O[C@H]3O[C@H](CO)[C@@H](O)[C@H](N)[C@H]3O)[C@H](N)C[C@@H]2N)[C@H](O)[C@@H](O)[C@@H]1O [KANAMYCIN]
MIC (Pseudomonas aeruginosa [1]): 64 µg/mL (≈ 132 µM) | MIC (Pseudomonas aeruginosa [2]): 512 µg/mL (≈ 1060 µM) | MIC (Pseudomonas aeruginosa [3]): 512 µg/mL (≈ 1060 µM) | MIC (Pseudomonas aeruginosa [4]): 512 µg/mL (≈ 1060 µM) | MIC (Pseudomonas aeruginosa [5]): 1020 µg/mL (≈ 2110 µM) | MIC (Pseudomonas aeruginosa [6]): 1020 µg/mL (≈ 2110 µM) | MIC (Pseudomonas aeruginosa [11]): 256 µg/mL (≈ 528 µM) | MIC (Pseudomonas aeruginosa [12]): 128 µg/mL (≈ 264 µM) | MIC (Pseudomonas aeruginosa [13]): 128 µg/mL (≈ 264 µM) | MIC (Pseudomonas aeruginosa [14]): 256 µg/mL (≈ 528 µM) | MIC (Pseudomonas aeruginosa [16]): 256 µg/mL (≈ 528 µM) | MIC (Pseudomonas aeruginosa [17]): 256 µg/mL (≈ 528 µM) | MIC (Pseudomonas aeruginosa [18]): 256 µg/mL (≈ 528 µM) | MIC (Pseudomonas aeruginosa [19]): 256 µg/mL (≈ 528 µM) | MIC (Pseudomonas aeruginosa [20]): 512 µg/mL (≈ 1060 µM) | MIC (Pseudomonas aeruginosa [21]): 256 µg/mL (≈ 528 µM)

CCN[C@@H]1C[C@H](N)[C@@H](O[C@H]2OC(CN)=CC[C@H]2N)[C@H](O)[C@H]1O[C@H]1OC[C@](C)(O)[C@H](NC)[C@H]1O [NETILMICIN]
MIC (Pseudomonas aeruginosa [1]): 4 µg/mL (≈ 8.41 µM) | MIC (Pseudomonas aeruginosa [2]): 64 µg/mL (≈ 135 µM) | MIC (Pseudomonas aeruginosa [3]): 64 µg/mL (≈ 135 µM) | MIC (Pseudomonas aeruginosa [4]): 64 µg/mL (≈ 135 µM) | MIC (Pseudomonas aeruginosa [5]): 128 µg/mL (≈ 269 µM) | MIC (Pseudomonas aeruginosa [6]): 256 µg/mL (≈ 538 µM) | MIC (Pseudomonas aeruginosa [11]): 8 µg/mL (≈ 16.8 µM) | MIC (Pseudomonas aeruginosa [12]): 8 µg/mL (≈ 16.8 µM) | MIC (Pseudomonas aeruginosa [13]): 8 µg/mL (≈ 16.8 µM) | MIC (Pseudomonas aeruginosa [14]): 8 µg/mL (≈ 16.8 µM) | MIC (Pseudomonas aeruginosa [16]): 8 µg/mL (≈ 16.8 µM) | MIC (Pseudomonas aeruginosa [17]): 16 µg/mL (≈ 33.6 µM) | MIC (Pseudomonas aeruginosa [18]): 16 µg/mL (≈ 33.6 µM) | MIC (Pseudomonas aeruginosa [19]): 16 µg/mL (≈ 33.6 µM) | MIC (Pseudomonas aeruginosa [20]): 16 µg/mL (≈ 33.6 µM) | MIC (Pseudomonas aeruginosa [21]): 16 µg/mL (≈ 33.6 µM)

NC[C@H]1O[C@H](O[C@H]2[C@H](O)[C@@H](O[C@H]3O[C@H](CO)[C@@H](O)[C@H](N)[C@H]3O)[C@H](N)C[C@@H]2N)[C@H](N)C[C@@H]1O [TOBRAMYCIN]
MIC (Pseudomonas aeruginosa [1]): 0.5 µg/mL (≈ 1.07 µM) | MIC (Pseudomonas aeruginosa [2]): 4 µg/mL (≈ 8.56 µM) | MIC (Pseudomonas aeruginosa [3]): 4 µg/mL (≈ 8.56 µM) | MIC (Pseudomonas aeruginosa [4]): 4 µg/mL (≈ 8.56 µM) | MIC (Pseudomonas aeruginosa [5]): 4 µg/mL (≈ 8.56 µM) | MIC (Pseudomonas aeruginosa [6]): 8 µg/mL (≈ 17.1 µM) | MIC (Pseudomonas aeruginosa [7]): 0.25 µg/mL (≈ 0.535 µM) | MIC (Pseudomonas aeruginosa [8]): 0.25 µg/mL (≈ 0.535 µM) | MIC (Pseudomonas aeruginosa [9]): 0.5 µg/mL (≈ 1.07 µM) | MIC (Pseudomonas aeruginosa [10]): 0.5 µg/mL (≈ 1.07 µM) | MIC (Pseudomonas aeruginosa [11]): 1 µg/mL (≈ 2.14 µM) | MIC (Pseudomonas aeruginosa [12]): 1 µg/mL (≈ 2.14 µM) | MIC (Pseudomonas aeruginosa [13]): 1 µg/mL (≈ 2.14 µM) | MIC (Pseudomonas aeruginosa [14]): 1 µg/mL (≈ 2.14 µM) | MIC (Pseudomonas aeruginosa [15]): 0.25 µg/mL (≈ 0.535 µM) | MIC (Pseudomonas aeruginosa [16]): 2 µg/mL (≈ 4.28 µM) | MIC (Pseudomonas aeruginosa [17]): 2 µg/mL (≈ 4.28 µM) | MIC (Pseudomonas aeruginosa [18]): 2 µg/mL (≈ 4.28 µM) | MIC (Pseudomonas aeruginosa [19]): 2 µg/mL (≈ 4.28 µM) | MIC (Pseudomonas aeruginosa [20]): 2 µg/mL (≈ 4.28 µM) | MIC (Pseudomonas aeruginosa [21]): 2 µg/mL (≈ 4.28 µM)

GENTAMICIN
MIC (Pseudomonas aeruginosa [1]): 1 µg/mL | MIC (Pseudomonas aeruginosa [7]): 0.125 µg/mL | MIC (Pseudomonas aeruginosa [8]): 0.125 µg/mL | MIC (Pseudomonas aeruginosa [9]): 0.25 µg/mL | MIC (Pseudomonas aeruginosa [10]): 0.25 µg/mL | MIC (Pseudomonas aeruginosa [11]): 2 µg/mL | MIC (Pseudomonas aeruginosa [12]): 2 µg/mL | MIC (Pseudomonas aeruginosa [13]): 4 µg/mL | MIC (Pseudomonas aeruginosa [14]): 2 µg/mL | MIC (Pseudomonas aeruginosa [15]): 1 µg/mL | MIC (Pseudomonas aeruginosa [16]): 4 µg/mL | MIC (Pseudomonas aeruginosa [17]): 8 µg/mL | MIC (Pseudomonas aeruginosa [18]): 8 µg/mL | MIC (Pseudomonas aeruginosa [19]): 8 µg/mL | MIC (Pseudomonas aeruginosa [20]): 8 µg/mL | MIC (Pseudomonas aeruginosa [21]): 8 µg/mL
